PRMT1 FP inh: PRMT1 methyltransferase inhibitors, primary screen, biochemical, fluorescence polarization; recombinant PRMT1, activity-based probe fluorescence polarization; inhibition, % at 2.79 µM; AID 652257, 2013; Protein arginine N-methyltransferase 1 (Homo sapiens), Q99873; 1.3% of 370,000 active;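 active = inhibition above about 21% made by adding two undisclosed values, limit read from the data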
LEDGF integ inh: blockers of LEDGF/p75-dependent integrase strand transfer – biochemical, TR-FRET, high throughput, primary screen; TR-FRET IN-LEDGF/p75 DNA integration, Eu/Cy5; inhibition, % at 3.7 µM; 0.64% of 370,000 active; AID 743269, 2014;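 active = inhibition above the screen-wide mean plus 3 SD, cut at about 13% in these data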;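 note: signal is the Cy5 over europium emission ratio at 671 and 618 nm; 0% = plate median of compound wells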
mABHD4 FP: ABHD4 inhibitors, primary screen, biochemical, fluorescence polarization, mouse. inhibition, % at 8.92 µM. 0.54% of 370,000 active. AID 720543, 2013. purified mABHD4, FP-Rh probe fluorescence polarization;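 active = inhibition exceeding the mean over every tested compound plus 3 SD, cut at about 30% in these data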;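 note: 0% = plate median of compound wells and 100% = S159A mutant with DMSO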
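Assay system: wild-type mouse ABHD4 protein; compound: single nominal dose of 8.92 µM, 0.89% DMSO final; schedule: 45 min + 60 min at 25 °C; measured by: FP readout, ex 525 nm / em 598 nm; evaluation: % inhibition of FP-Rh probe binding versus controls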
rCAG binder: binders of r(CAG) RNA repeats, primary screen, biochemical, fluorescence; inhibition, % at 3 µM; r(CAG) RNA repeat, TO-PRO-1 dye displacement fluorescence; 1.3% of 370,000 active;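 active = inhibition above the plate cutoff, the mean of all test compounds on that plate plus 3 SD, cut at about 35% in these data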;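 note: 0% = DMSO alone and 100% = 100 µM mitoxantrone as full dye displacement; higher means more dye released from RNA so lower well fluorescence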
DAGLB inh: DAGLB lipase inhibitors, primary screen, biochemical, fluorescence, HTS | Diacylglycerol lipase-beta (Homo sapiens), Q8NCG7 | HEK293T DAGLB membrane lysate, EnzChek fluorogenic substrate | inhibition, % at 5.17 µM | 0.059% of 340,000 active | AID 504411, 2011; in the data active = inhibition above about 34%;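 note: 0% = enzyme with vehicle and 100% = wells lacking enzyme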
Target sequence (Q8NCG7 whole entry, looked up): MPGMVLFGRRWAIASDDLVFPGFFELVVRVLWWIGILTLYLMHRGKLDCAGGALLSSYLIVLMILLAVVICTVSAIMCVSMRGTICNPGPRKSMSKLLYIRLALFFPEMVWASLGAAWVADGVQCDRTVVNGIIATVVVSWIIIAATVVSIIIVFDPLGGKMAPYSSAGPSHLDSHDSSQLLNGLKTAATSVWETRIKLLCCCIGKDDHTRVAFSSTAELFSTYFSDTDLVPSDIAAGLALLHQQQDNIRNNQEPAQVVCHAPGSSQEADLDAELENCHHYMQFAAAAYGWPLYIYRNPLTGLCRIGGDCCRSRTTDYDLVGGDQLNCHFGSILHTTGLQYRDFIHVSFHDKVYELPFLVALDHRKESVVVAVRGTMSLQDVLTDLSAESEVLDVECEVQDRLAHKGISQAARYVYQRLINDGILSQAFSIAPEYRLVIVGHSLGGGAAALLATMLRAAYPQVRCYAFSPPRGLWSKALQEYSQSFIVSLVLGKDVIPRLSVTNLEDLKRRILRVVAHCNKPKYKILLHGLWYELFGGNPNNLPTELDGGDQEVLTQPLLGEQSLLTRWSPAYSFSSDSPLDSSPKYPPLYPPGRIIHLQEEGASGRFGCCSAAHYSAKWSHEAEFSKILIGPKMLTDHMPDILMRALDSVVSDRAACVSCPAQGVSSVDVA
HTRA1 inh: HTRA1 serine protease inhibitors, primary screen, biochemical, fluorescence polarization, HTS; Q92743; recombinant HTRA1, FP-rhodamine activity-based probe; inhibition, % at 5.96 µM; 0.5% of 340,000 active; AID 504803, 2011; in the data active = inhibition above about 36%;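 note: 0% = enzyme with DMSO and 100% = wells lacking enzyme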
PRMT1 inh conf: PRMT1 methyltransferase inhibitors, confirmation, biochemical, fluorescence polarization, triplicate | shares compounds with PRMT1 FP inh | recombinant His-PRMT1, activity-based probe fluorescence polarization | inhibition, % at 2.79 µM | 42% of 3,300 active | AID 687036, 2013;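 active = mean inhibition across replicates above the hit cutoff derived for the earlier primary screen, cut at about 22% in these data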
Starred values were filed as active, the others as inactive. The list is not random: actives were taken first. Their share in the collection is about 3.2%.

What do the screens show for `Cc1ccccc1Nc1nc(N)nc(C)c1Br`?
PRMT1 FP inh: -1.7; LEDGF integ inh: 0.2; mABHD4 FP: 15.1; rCAG binder: -0.3; DAGLB inh: 0.5; HTRA1 inh: 1.8

Results for CC(C)(C)CC(=O)N1CCN(c2ccc(S(=O)(=O)N3CCOCC3)cc2[N+](=O)[O-])CC1 ?
PRMT1 FP inh: 0.0; LEDGF integ inh: 2.2; mABHD4 FP: 6.5; rCAG binder: -0.1; DAGLB inh: 1.4; HTRA1 inh: 5.0

How did CC(C)(C)c1ccc(Oc2ccc(NC(=O)c3ccco3)cn2)cc1 do in these assays?
PRMT1 FP inh: 29.2*; LEDGF integ inh: -1.4; mABHD4 FP: -15.6; rCAG binder: -3.5; DAGLB inh: -3.9; HTRA1 inh: -38.8; PRMT1 inh conf: 2.9

How did Cc1cc(/C=N/NC(N)=S)c(O)c(/C=N/NC(N)=S)c1 do in these assays?
PRMT1 FP inh: 74.7*; LEDGF integ inh: -1.2; mABHD4 FP: 15.0; rCAG binder: -442.4; DAGLB inh: -16.2; HTRA1 inh: 23.5; PRMT1 inh conf: 82.0*

Results for CCN(CC)c1ccc(/C=C2/SC(=O)N(C(C)C)C2=O)o1 ?
PRMT1 FP inh: 27.0*; LEDGF integ inh: -0.1; mABHD4 FP: 4.5; rCAG binder: 0.7; DAGLB inh: -14.5; HTRA1 inh: -6.2; PRMT1 inh conf: -54.5

How did CC(=O)Nc1ccc(SCC(=O)c2cc(C)n(C)c2C)cc1 do in these assays?
PRMT1 FP inh: 36.1*; LEDGF integ inh: -1.9; mABHD4 FP: 8.2; rCAG binder: 0.1; DAGLB inh: 0.3; HTRA1 inh: 2.0; PRMT1 inh conf: 15.7

What do the screens show for `CC(C)(C)c1csc(NC(=O)C2=COCCO2)n1`?
PRMT1 FP inh: 5.7; LEDGF integ inh: -1.7; mABHD4 FP: -3.2; rCAG binder: -4.3; DAGLB inh: -0.6; HTRA1 inh: -1.2

Results for CC#CC(=O)N1CCC(Oc2cccc(C(=O)NCc3ccccn3)c2)CC1 ?
PRMT1 FP inh: 73.5*; LEDGF integ inh: -0.5; mABHD4 FP: -4.9; rCAG binder: -6.4; DAGLB inh: 4.8; HTRA1 inh: 2.1; PRMT1 inh conf: 1.7

What do the screens show for `COC(=O)C1=C(Nc2ccccc2NC(=O)c2ccccc2C(=O)O)CSC1`?
PRMT1 FP inh: 25.7*; LEDGF integ inh: -4.0; mABHD4 FP: 8.2; rCAG binder: 3.1; DAGLB inh: -0.1; HTRA1 inh: -2.5; PRMT1 inh conf: 6.5

What do the screens show for `CCN(CC)c1ccc(N)cc1S(=O)(=O)Nc1ccccc1OC`?
PRMT1 FP inh: 45.7*; LEDGF integ inh: -6.0; mABHD4 FP: 6.8; rCAG binder: 2.9; DAGLB inh: 2.8; HTRA1 inh: 17.1; PRMT1 inh conf: 14.2

Results for O=c1[nH]c2c(s1)C(c1ccco1)C1C3CCC(C3)C1S2 (configuration not stated) ?
PRMT1 FP inh: 39.2*; LEDGF integ inh: 7.3; mABHD4 FP: 15.1; rCAG binder: 28.0; DAGLB inh: 5.5; HTRA1 inh: -9.6; PRMT1 inh conf: 19.5

Results for Cn1c(C(=O)O)c(CC(=O)Nc2ccccc2F)c2ccccc21 ?
PRMT1 FP inh: 1.1; LEDGF integ inh: -4.7; mABHD4 FP: 6.4; rCAG binder: 7.7; DAGLB inh: -2.6; HTRA1 inh: 0.1

How did CN(C)S(=O)(=O)c1cccc(C(=O)C2=C3SC=C(c4ccccc4)N3CC2)c1 do in these assays?
PRMT1 FP inh: 26.5*; LEDGF integ inh: 2.5; mABHD4 FP: -1.7; rCAG binder: 15.6; DAGLB inh: -1.5; HTRA1 inh: -10.2; PRMT1 inh conf: 27.9*

How did CCN1C[C@@H]2[C@@H]3C(=O)N(Cc4ccccc4)C(=O)[C@@H]3[C@](CC)(C(=O)OC)N2C1=NCc1ccccc1 do in these assays?
PRMT1 FP inh: 31.7*; LEDGF integ inh: 0.1; mABHD4 FP: 15.3; rCAG binder: -0.6; DAGLB inh: -0.9; HTRA1 inh: -2.4; PRMT1 inh conf: 5.8

Assay outcomes from PubChem BioAssay.
